{"data": "Experimental data collected from several papers", "SLC2A9": "Solute carrier family 2, facilitated glucose transporter member 9 (SLC2A9, Homo sapiens, UniProt Q9NRM0)", "note": "Lines come from different studies, so protocols differ."}
{"Compound": "Cn1c(=O)c2c(ncn2C)n(C)c1=O", "target": "SLC2A9", "assay": "transporter uptake, inhibitor, radiometric", "setting": "oocytes", "measurement": "IC50", "value": "> 1000 µM"}
{"Compound": "Cc1ccc2oc(=O)cc(NCCO)c2c1", "target": "Alpha-1B adrenergic receptor (Adra1b, Rattus norvegicus, UniProt P15823)", "assay": "calcium signal, antagonist", "measurement": "IC50", "value": "178 µM"}
{"Compound": "O=C(C=Cc1ccccc1)Nc1cc(-c2ccnc(N3CCC(O)CC3)c2)ccn1", "target": "Nuclear receptor subfamily 4immunitygroup A member 1 (NR4A1, Homo sapiens, UniProt P22736)", "assay": "binding, SPR", "measurement": "Kd", "value": "0.121 µM"}
{"Compound": "O=C1CCc2ccccc2O1", "target": "cah (Neisseria gonorrhoeae, UniProt Q50940)", "assay": "enzyme activity, inhibitor, stopped-flow", "measurement": "Ki", "value": "25.8 µM"}
{"Compound": "N=c1c[n+](N2CCOCC2)[n-]o1", "target": "NAD-dependent protein deacetylase sirtuin-1 (SIRT1, Homo sapiens, UniProt Q96EB6)", "assay": "enzyme activity, inhibitor", "measurement": "IC50", "value": "7 µM"}
{"Compound": "CCOC(=O)/C=C/C(=O)[C@H](CC(C)C)NC(=O)[C@H](Cc1ccccc1)NC(=O)[C@H](Cc1ccccc1)N=[N+]=[N-] (mixture of isomers)", "target": "Procathepsin L (CTSL, Homo sapiens, UniProt P07711)", "assay": "enzyme activity, inhibitor", "measurement": "IC50", "value": "0.13 µM"}
{"Compound": "N[C@@H](Cc1ccccc1)C(=O)O", "target": "Alkaline phosphatase, placental type (Homo sapiens, UniProt P05187)", "assay": "enzyme activity, inhibitor", "measurement": "IC50", "value": "82.6 µM"}
{"Compound": "COc1ccc(C[C@H]2COC(=O)[C@@H]2Cc2ccc(OCC(=O)Nc3ccc(C(=O)Nc4ccccc4N)cc3)c(OC)c2)cc1OC", "target": "Histone deacetylase 4 (HDAC4, Homo sapiens, UniProt P56524)", "assay": "enzyme activity, inhibitor", "measurement": "IC50", "value": "> 10 µM"}
{"Compound": "Nc1ncnc2c1ncn2[C@@H]1O[C@H](COP(=O)(O)CP(=O)(O)OP(=O)(O)O)[C@@H](O)[C@H]1O", "target": "P2X purinoceptor 1 (P2RX1, Homo sapiens, UniProt P51575)", "assay": "binding, radioligand", "measurement": "Kd", "value": "0.043 µM"}
{"Compound": "Nc1ncnc2c1ncn2[C@@H]1O[C@H](CO)[C@@H](O)[C@H]1O", "target": "SLC2A9", "assay": "transporter uptake, inhibitor, radiometric", "setting": "oocytes", "measurement": "IC50", "value": "> 4000 µM"}
{"Compound": "O=C(c1ccc(OCCN2CCCCC2)cc1)c1c(-c2ccc(O)cc2)sc2cc(O)ccc12", "target": "Protein disulfide-isomerase (P4HB, Homo sapiens, UniProt P07237)", "assay": "binding, SPR", "measurement": "Kd", "value": "0.0297 µM"}
{"Compound": "CCCCCCCc1cc(O)cc(=O)o1", "target": "Aldo-keto reductase family 1 member C3 (AKR1C3, Homo sapiens, UniProt P42330)", "assay": "enzyme activity, inhibitor", "measurement": "IC50", "value": "10.6 µM"}
